TRPML3 ag: human TRPML3 channel agonists, primary screen, cell-based, HEK293 TRPML3-YFP, Fluo-8 calcium fluorescence, 3 µM. activation, % at 3 µM. actives 0.29% (n = 220,000). 100% = the carbachol control signal. Mucolipin-3 (Homo sapiens), Q8TDD5;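 active = activation above its plate's cutoff, the mean activation of the plate's test wells plus 3 SD, cut at about 12% in these data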;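 note: 0% = DMSO only wells and 100% = carbachol wells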
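Test system – HEK293 line with stable expression of human TRPML3-YFP channel · Control set – carbachol 87 µM final as high control (100%), DMSO as low control (0%) · Signal – Fluo-8 calcium dye fluorescence, ex 470-495, em 515-575 nm · Incubation – 1-h 37 °C dye load, 5-s basal, 120-s post-compound reads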
LANA-H2B inh: blockers of LANA interaction with H2A/H2B – biochemical, FP readout, HTS, primary screen. Protein LANA1 (Human herpesvirus 8 type P (isolate GK18)), Q9QR71. cell-free LANA-H2A/H2B peptide, fluorescence polarization. inhibition, % (no concentration beside the values). actives 0.6% (n = 320,000). AID 2629, 2010; in the data active = inhibition mostly above about 10%, no sharp cut-off; inactive = mostly below about 6.7%
TRPN1 ag: zebrafish TRPN1 channel agonists, primary screen, cell-based, HEK293, calcium fluorescence; actives 0.18% (n = 220,000); HEK293 zebrafish TRPN1-YFP, Fluo-8 calcium fluorescence; 100% = response to 87 µM carbachol; activation, % at 3 µM; AID 1424, 2008; transient receptor potential cation channel N1 (TRPN1/NompC), Danio rerio;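 active = activation above its plate's cutoff, the mean activation of test wells on that plate plus 3 SD, cut at about 19% in these data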;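 note: 0% = DMSO alone and 100% = 87 µM carbachol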
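Control set: carbachol 87 µM as high control, DMSO as low control; system: HEK293 stable line with zebrafish TRPN1-YFP; read-out: % activation versus carbachol response; detection: intracellular calcium fluorescence with Fluo-8; doses: single test compound dose, 3 µM nominal, 0.3% DMSO; schedule: dye 1 h 37 °C plus 30 min RT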
TAAR1 antag: human TAAR1 antagonists, primary screen, Fluo-8 calcium fluorescence, CHO RD-HGA16 cells. Trace amine-associated receptor 1 (Homo sapiens), Q96RJ0. antagonist. inhibition, % at 3 µM. actives 1.5% (n = 360,000). AID 624466, 2012;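 active = inhibition above a per-plate cutoff, the mean inhibition of test compounds on that plate plus 3 SD, cut at about 49% in these data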;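 note: 0% = DMSO plus EC80 beta-PEA response and 100% = DMSO alone without agonist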
Target sequence (Q96RJ0 whole entry, looked up): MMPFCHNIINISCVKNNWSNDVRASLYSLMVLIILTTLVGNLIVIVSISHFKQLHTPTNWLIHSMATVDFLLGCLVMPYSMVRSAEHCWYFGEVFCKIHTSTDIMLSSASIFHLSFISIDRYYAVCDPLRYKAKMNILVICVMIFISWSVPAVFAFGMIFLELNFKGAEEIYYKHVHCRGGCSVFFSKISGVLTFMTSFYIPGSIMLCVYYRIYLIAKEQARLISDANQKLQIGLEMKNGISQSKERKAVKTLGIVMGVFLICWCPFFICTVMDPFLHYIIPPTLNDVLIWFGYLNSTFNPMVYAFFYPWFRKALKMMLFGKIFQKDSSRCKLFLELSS
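Assay system: RD-HGA16 CHO cells with stable hTAAR1 and Gα16 / Reagent: EC80 β-phenethylamine stimulus / Doses: 3 µM, single point / Timing: dye loading 75 min at 37 °C, then 30 min room temperature / Measured by: Fluo-8 intracellular calcium dye fluorescence, real-time kinetic reads / Controls: vehicle wells and EC80 agonist wells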
GPR7 antag: GPR7 receptor antagonists, primary screen, cell-based, fluorescence, single concentration. inhibition, % at 4.4 µM. GPR7-expressing cells, fluorescence antagonist assay. actives 1.1% (n = 290,000). AID 1861, 2009. Neuropeptides B/W receptor type 1 (Homo sapiens), P48145; in the data active = inhibition above about 16%, passing the limit was not always enough;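 note: cells stimulated with the agonist NPW; 0% = agonist with vehicle and 100% = vehicle without agonist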
Target sequence (P48145 whole entry, looked up): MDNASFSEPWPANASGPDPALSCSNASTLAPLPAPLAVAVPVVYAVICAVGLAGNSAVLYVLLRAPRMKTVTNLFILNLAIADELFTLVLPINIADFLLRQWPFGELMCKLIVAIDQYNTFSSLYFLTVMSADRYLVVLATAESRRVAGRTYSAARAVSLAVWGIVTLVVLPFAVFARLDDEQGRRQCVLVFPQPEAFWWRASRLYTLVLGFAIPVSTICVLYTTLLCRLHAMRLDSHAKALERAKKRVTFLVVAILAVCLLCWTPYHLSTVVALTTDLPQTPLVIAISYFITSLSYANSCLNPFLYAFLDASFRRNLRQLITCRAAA
TAAR1 agonist: human TAAR1 agonists, primary screen, Fluo-8 calcium fluorescence, CHO RD-HGA16 cells. Trace amine-associated receptor 1 (Homo sapiens), Q96RJ0. vehicle wells 0%, saturating PEA agonist 100%. activation, % at 3 µM. actives 0.99% (n = 360,000). AID 624467, 2012;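 active = activation above the mean activation of all test compounds in the run plus 3 SD, cut at about 38% in these data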
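Repeats: no replicates (n 1) | Material: CHO-derived RD-HGA16 cells with stable Gα16 and human TAAR1 | Technique: Kinetic Fluo-8 calcium fluorescence | Schedule: 17-24 h seeding, 75 min 37 °C dye, 30 min RT | Evaluation: % activation from peak over basal fluorescence ratio, DMSO-to-PEA scaled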
nonsel antag count: nonselective antagonists in TAAR1 counter-screen cells, counter-screen for hTAAR1 antagonist project, cell-based, fluorescence, calcium; shares compounds with TAAR1 antag; counterscreen cell line, antagonist mode; inhibition, % at 3 µM; actives 77% (n = 2,400); AID 651780, 2012; in the data active = inhibition above about 22%;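 note: CHO-Ga16 host cells stimulated with ATP at an EC80 level; 0% = agonist EC80 plus vehicle and 100% = vehicle without agonist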
TAAR1 antag conf: human TAAR1 antagonists, retest of hits, confirmation, cell-based, fluorescence; shares compounds with TAAR1 antag; TAAR1-expressing cells, fluorescence antagonist read-out; inhibition, % at 3 µM; actives 40% (n = 2,400); in the data active = inhibition above about 49%;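 note: CHO-Ga16 host cells challenged with agonist PEA near its EC80; 0% = agonist at EC80 plus vehicle and 100% = vehicle with no agonist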
Ga16 ag counter: calcium activation in Ga16-expressing cells, counter-screen for TAAR1 antagonist project, cell-based, fluorescence; shares compounds with TAAR1 antag; agonist counterscreen; activation, % at 3 µM; actives 18% (n = 2,400); in the data active = activation above about 12%;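 note: 0% = vehicle wells and 100% = saturating stimulus response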
TAAR1 ag counter: TAAR1 activation by candidate antagonists – cell-based, fluorescence, counter-screen for TAAR1 antagonist project. AID 651955, 2012. hTAAR1 cell line, agonist mode. actives 2% (n = 2,400). shares compounds with TAAR1 antag. activation, % at 3 µM; in the data active = activation above about 37%;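 note: CHO cells stably expressing TAAR1 with calcium dye readout; 0% = DMSO vehicle and 100% = full agonist response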
Numbers without * were called inactive; x = no result shown. Hits are enriched below; roughly 3.4% of the tested compounds scored in any of these assays.

SMILES	TRPML3 ag	LANA-H2B inh	TRPN1 ag	TAAR1 antag	GPR7 antag	TAAR1 agonist	nonsel antag count	TAAR1 antag conf	Ga16 ag counter	TAAR1 ag counter
O=C(Nc1ccc([N+](=O)[O-])cc1NC(=O)c1ccccc1)c1ccccc1	x	x	x	57.2*	x	6.4	32.1*	43.5	7.1	6.6
CC(C)C[C@@H]1COc2cccc(N3CCCC3)c2S(=O)(=O)N1	x	x	x	7.8	x	-0.9	x	x	x	x
Cc1cccc(CN(C)C[C@H]2OCc3cnnn3CCCC(=O)N([C@H](C)CO)C[C@@H]2C)c1	x	x	x	-20.2	x	0.9	x	x	x	x
O=C(CSc1ccc(Cl)cc1)N1CCN(c2c(Cl)cccc2[N+](=O)[O-])CC1	-0.1	-8.0	-0.3	65.2*	-4.5	4.9	25.0*	38.1	3.1	-2.4
COc1ccc(-c2[nH]c(-c3ccccc3)nc2SCC(=O)Nc2nccs2)cc1	-0.7	-0.2	-0.9	48.7*	-8.4	7.7	17.5	31.0	5.8	4.2
CCOC(=O)N1CCN(c2ccc(C(=O)c3cccc(F)c3)cc2)CC1	0.8	2.1	1.6	x	16.8	x	x	x	x	x
CC1(C)CC(NCCN2CCN(C3=CC(=C(C#N)C#N)CC(C)(C)C3)CC2)=CC(=C(C#N)C#N)C1	0.8	2.4	0.7	19.6	-4.0	0.6	x	x	x	x
COC(=O)CNC(c1ccccc1)c1cc(C)ccc1NC(=O)c1cccc(Cl)c1 (centres undefined)	0.4	-5.5	-0.1	66.7*	24.1*	0.4	22.8*	46.7	3.4	8.7
CC1(C(=O)NS(=O)(=O)c2cccs2)CCN1C(=O)CC1CCCCC1 (centres undefined)	x	x	x	-6.7	x	5.7	x	x	x	x
CC(C)(C)S(=O)(=O)N1Cc2cc(CO)ccc2[C@@H]1CCO	x	x	x	-9.7	x	3.2	x	x	x	x
COc1cccc(OCCn2cc(C(=O)c3ccco3)c3ccccc32)c1	-0.1	-2.3	0.8	70.3*	10.6	8.2	22.5*	46.0	5.0	7.1
CCCn1c2c(c(=N)c3c1CCC3)CCC2	0.4	-21.6	-0.1	1.9	-7.2	11.2	x	x	x	x
O=C(Nc1ccc(S(=O)(=O)N2CCCCC2)cc1)c1ccccc1Cl	-0.1	-0.7	0.5	7.0	19.4	9.1	x	x	x	x
Cc1cc(Br)ccc1NC(=O)c1ccccc1-c1ccccc1	-0.1	0.5	-1.7	57.0*	-6.9	0.5	2.7	0.9	2.5	2.0
Cc1ccc(Cl)cc1N1CCN(C(=O)CSc2nnc3n2C(C)(C)Cc2ccccc2-3)CC1	2.6	-0.8	3.0	60.0*	-11.9	18.9	44.4*	48.4	10.6	5.7
COc1ccc2[nH]c(=O)c(CN(CC3CCCO3)C(=O)Nc3ccccc3OC)cc2c1 (centres undefined)	0.3	x	0.5	63.3*	-6.0	16.4	29.5*	41.5	5.9	5.8
COc1ccccc1CCn1cnc(-c2ccc(F)cc2F)c1CC(C)C	x	x	x	15.0	x	14.4	x	x	x	x
O=C(c1ccc2c(=O)n(CCc3ccccc3)c(=O)[nH]c2c1)N1CCN(c2ccc(F)cc2)CC1	x	2.0	x	58.1*	-14.2	9.2	29.1*	44.9	6.3	10.1
CC(=O)Nc1cccc(C(=O)OCC(=O)Nc2c(C)nn(-c3ccccc3)c2C)c1	x	-2.7	x	2.5	x	8.3	x	x	x	x
Cc1ccc(NC(=S)Nc2ccc(-c3nnc4n3CCCCC4)cc2)cc1C	x	x	x	1.1	x	6.0	x	x	x	x
C=CCN=C1NC(c2ccc(C(F)(F)F)cc2)C(C(=O)OC)=C(C)N1C (centres undefined)	x	x	x	-2.3	x	2.2	x	x	x	x
NC(=O)c1nsc(C(=O)N(c2ccccc2F)C(C(=O)NCc2ccc(F)cc2)c2ccc(O)cc2)c1N (centres undefined)	x	-0.2	x	76.7*	-10.0	13.7	33.9*	48.0	9.9	19.0
COc1ccc(COc2cc(-c3cccc(OC)c3)nc3ccc(NC(=O)c4cccnc4)cc23)cc1	0.6	0.2	3.1	69.0*	-2.1	12.3	34.8*	46.7	5.5	7.8
COc1ccc(CNC(=O)C(c2ccco2)N(C(=O)c2ccccn2)c2ccccc2)cc1 (centres undefined)	0.4	0.7	0.7	64.0*	-0.4	10.0	22.2*	34.4	6.0	3.7
CC(C)N(c1cc(=O)nc2ccccn12)C(C)C	x	x	x	9.9	x	-0.2	x	x	x	x
SMILES	TRPML3 ag	LANA-H2B inh	TRPN1 ag	TAAR1 antag	GPR7 antag	TAAR1 agonist	nonsel antag count	TAAR1 antag conf	Ga16 ag counter	TAAR1 ag counter
CS(=O)(=O)c1ccc(-c2cnc3c(NC=O)cc(-c4ccsc4)cn23)cc1	x	x	x	-1.7	x	8.2	x	x	x	x
COc1ccc(CN2CCN(C(=O)c3cc(-c4cccnc4)nc4ccc(Cl)cc34)CC2)c(OC)c1OC	1.8	0.6	3.6	72.3*	-3.2	18.4	32.2*	54.3*	7.7	7.4
Cc1ccc(S(=O)(=O)NC(=O)C2(C)CCN2C(=O)C2CC2)cc1 (centres undefined)	x	x	x	-0.3	x	0.9	x	x	x	x
CC(=O)c1ccc(-c2cccc(-c3nc4ccccn4c3NC3CCCCC3)c2)cc1	x	2.2	x	58.7*	x	11.9	23.3*	46.3	3.6	5.6
CCO[C@H]1OC(C(=O)NCc2nc3ccccc3[nH]2)=C[C@@H](c2csc3ccccc23)[C@@H]1CCCO	0.5	-5.7	2.0	53.6*	-9.8	28.7	25.6*	31.3	6.1	4.7
Brc1ccc2nc(-c3ccc(CN4CCC5(CC4)CNc4ccccc45)cc3)c(-c3ccccc3)nc2c1	x	x	x	49.4*	x	5.0	26.5*	39.4	2.7	5.1
COc1ccc(C(=O)NCCN2CCCC2)cc1[N+](=O)[O-]	x	1.6	x	-2.7	-6.6	1.8	x	x	x	x
